{"source": "paper PMC6585996", "about": "(Clinical Pharmacology in Drug Development, 2018)", "key": {"[1]": {"conditions": "cited from earlier work"}, "[2]": {"assay": "Safety assessments in the phase 1 food-effect study", "assay_type": "in vivo, human"}, "serum albumin": {"system": "serum albumin", "conditions": "cited from earlier work"}, "[3]": {"system": "uridine diphosphate glucuronosyltransferase (UGT)1A1, UGT1A9", "conditions": "forms glucuronic acid conjugates; minor contribution by UGT1A9; cited from earlier work"}, "[4]": {"conditions": "cited from earlier work", "remark": "listed apart in the source"}, "HIV‐1": {"system": "HIV‐1", "conditions": "cited from earlier work"}, "[5]": {"conditions": "coadministered rifampin; cited from earlier work"}, "OATP": {"system": "OATP", "conditions": "cited from earlier work"}, "[6]": {"conditions": "10‐ and 30‐mg doses, early prototype formulations; ref Supplemental Data; cited from earlier work"}, "[7]": {"conditions": "30 mg with a moderate-fat meal; ref Supplemental Data; cited from earlier work"}, "[8]": {"conditions": "single-dose oral 30 mg, fasted conditions, cited from earlier work"}, "[9]": {"assay_type": "in vivo, human", "outline": "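Healthy adults aged 18–65 years (≥50 kg, BMI 18.5–31.0 kg/m2) were randomised 1:1 to a two-period crossover. Each received a single oral 30 mg tablet after ≥10 h fasting or within 30 min of a high-fat meal (~53% fat, ~870 calories), with a 14-day washout. Plasma was sampled predose to 168 h and assayed by protein precipitation plus LC-MS/MS (LLOQ 25 ng/mL, ULOQ 25,000 ng/mL). Parameters were noncompartmental. GLS mean ratios (90% CI) came from a mixed-effects model with treatment and period as fixed effects and participant as random.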"}, "[10]": {"conditions": "cited from earlier work", "remark": "listed apart in the source"}, "[11]": {"conditions": "cited from earlier work", "remark": "listed apart in the source"}, "[12]": {"conditions": "30-mg single oral dose, high-fat meal, n = 21"}, "[13]": {"conditions": "Fasted State vs High‐Fat Meal, 30-mg single dose, n = 21"}, "[14]": {"conditions": "high-fat meal compared with fasting state, 30 mg oral"}}, "note": "“Also recorded” adds a separate entry of the source. Where two headings read alike, the source gives them in different places.", "data": [{"smiles": "C[C@@H]1CCO[C@H]2Cn3cc(C(=O)NCc4ccc(F)cc4F)c(=O)c(O)c3C(=O)N12", "note": "[Dolutegravir]", "values": [{"measurement": "increase in plasma AUC0‐∞", "setting": "[1]; single-dose dolutegravir 50 mg with high-fat meal", "result": 66, "unit": "%"}, {"measurement": "increase in plasma AUC0‐∞", "setting": "[1]; single-dose dolutegravir 50 mg with low-fat meal", "result": 33, "unit": "%"}, {"measurement": "increase in plasma AUC0‐∞", "setting": "[1]; single-dose dolutegravir 50 mg with moderate-fat meal", "result": 41, "unit": "%"}]}, {"smiles": "C[C@H]1CO[C@@H]2Cn3cc(C(=O)NCc4ccc(F)cc4F)c(=O)c(O)c3C(=O)N12", "note": "[cabotegravir, Cabotegravir]", "values": [{"measurement": "treatment‐emergent laboratory abnormalities", "setting": "[2]; grade 2 hypoglycemia, grade 3 increased direct bilirubin", "result": 2, "unit": "participants"}, {"measurement": "electrocardiographic or vital sign abnormalities reported as AEs", "setting": "[2]; single 30-mg oral doses", "result": "No clinically significant electrocardiographic or vital sign abnormalities"}, {"measurement": "adverse events (grade 3/4, drug-related, serious, leading to discontinuation)", "setting": "[2]; single 30-mg oral doses, fasted and fed, healthy adults", "result": "No grade 3/4 adverse events (AEs), drug‐related AEs, or AEs leading to discontinuation were reported; also recorded: no AEs or serious AEs that led to discontinuation of the study drug"}, {"measurement": "binding to serum albumin", "setting": "serum albumin", "result": "highly bound"}, {"measurement": "metabolizing enzymes", "setting": "[3]", "result": "primarily metabolized by uridine diphosphate glucuronosyltransferase (UGT)1A1"}, {"measurement": "dose proportionality of trough concentration", "setting": "[4]", "result": "increase in proportional to dose"}, {"measurement": "dose proportionality of AUC and Cmax", "setting": "[4]; dose increased from 30 to 60 mg, ref Supplemental Data", "result": "less‐than‐dose‐proportional"}, {"measurement": "in vitro protein‐adjusted 90% inhibitory concentration", "setting": "HIV‐1", "result": 166, "unit": "ng/mL"}, {"measurement": "effect of rifampin on cabotegravir exposures", "setting": "[5]", "result": "significantly reduced"}, {"measurement": "substrate for intestinal uptake transporters such as OATP", "setting": "OATP", "result": "not a substrate"}, {"measurement": "effect of a moderate-fat meal (30% fat, ∼670 calories) on PK", "setting": "[6]", "result": "did not significantly affect"}, {"measurement": "half‐life, geometric mean (95% confidence interval)", "setting": "[7]", "result": 38.6, "unit": "h"}, {"measurement": "AUC(0-inf)", "setting": "[8]; read-out: AUC0‐∞", "result": 146, "unit": "µg·h/mL"}, {"measurement": "median time to peak plasma concentration (tmax)", "setting": "[8]", "result": 2, "unit": "h"}, {"measurement": "plasma apparent terminal‐phase half‐life (t1/2)", "setting": "[8]", "result": "approximately 38.5 hours"}, {"measurement": "effect of high-fat meal on tmax and t1/2", "setting": "[9]; 30 mg oral, high-fat meal vs fasting", "result": "Neither tmax nor t1/2 was affected"}, {"measurement": "CL/F, Mean (SD)", "setting": "[9]; 30-mg single oral dose, fasted state, n = 21", "result": "0.218 (0.0611) L/h"}, {"measurement": "CL/F, Mean (SD)", "setting": "[9]; [12]", "result": "0.191 (0.0553) L/h"}, {"measurement": "t1/2, Mean (SD)", "setting": "[9]; [12]", "result": "41.1 (6.57) h"}, {"measurement": "peak concentration of the one participant excluded from PK analysis", "setting": "[9]; 2 hours after dosing, fasting conditions, 30 mg oral", "result": 0.0987, "unit": "µg/mL"}, {"measurement": "AUC0‐∞, GLS Mean Ratio (90% CI)", "setting": "[9]; [13]", "result": "1.14 (1.02‐1.28)"}, {"measurement": "C24, GLS Mean Ratio (90% CI)", "setting": "[9]; [13]", "result": "1.17 (1.04‐1.30)"}, {"measurement": "CL/F, GLS Mean Ratio (90% CI)", "setting": "[9]; [13]", "result": "0.875 (0.785‐0.977)"}, {"measurement": "Cmax, GLS Mean Ratio (90% CI)", "setting": "[9]; [13]", "result": "1.14 (1.03‐1.27)"}, {"measurement": "t1/2, GLS Mean Ratio (90% CI)", "setting": "[9]; [13]", "result": "0.997 (0.964‐1.03)"}, {"measurement": "quantifiable predose concentrations", "setting": "[9]; crossover periods, 14-day washout", "result": "< 5 % of their respective Cmax values"}, {"measurement": "decrease in CL/F", "setting": "[9]; high-fat meal compared with after fasting, 30 mg oral", "result": 13, "unit": "%"}, {"measurement": "increase in maximal drug concentration", "setting": "[9]; [14]", "result": 14, "unit": "%"}, {"measurement": "increase in plasma area under the concentration‐time curve", "setting": "[9]; [14]", "result": 14, "unit": "%"}, {"measurement": "half-life", "setting": "[9]; human, plasma, po, 30 mg", "result": 41.1, "unit": "h"}, {"measurement": "Biopharmaceutics Drug Disposition Classification System class", "setting": "[10]", "result": "class 2"}, {"measurement": "passive permeability", "setting": "[10]", "result": "high"}]}, {"smiles": "Cc1nnc(C(=O)NC(C)(C)c2nc(C(=O)NCc3ccc(F)cc3)c(O)c(=O)n2C)o1", "note": "[Raltegravir]", "values": [{"measurement": "increase in AUC from time 0 to 12 hours", "setting": "[11]; raltegravir 400 mg twice daily with a high-fat meal", "result": 2, "unit": "fold"}, {"measurement": "increase in AUC from time 0 to last observation", "setting": "[11]; raltegravir 1200 mg (2 × 600 mg) once daily, following a high-fat meal", "result": 1.9, "unit": "%"}, {"measurement": "decrease in AUC from time 0 to last observation", "setting": "[11]; raltegravir 1200 mg (2 × 600 mg) once daily, following a low-fat meal", "result": 42, "unit": "%"}]}]}
